Results on six compounds are retold here after PMC11588046 (Proceedings of the National Academy of Sciences of the …, 2024).

Numbering of substitutions follows the chain as printed. pIC50: −log10 of the molar value. Values after ≈ are worked out from the molar mass of the structure shown. Read-outs that look alike come from different tables or passages of the source.

The nature of series [1]: Metabolic stability in mouse liver microsomes. Type of series: in vitro ADME. (In general: Liver microsomes are vesicles of endoplasmic reticulum, rich in cytochrome P450 enzymes.)
The target of the next series is T1, mutant ALK2 (R206H) (Homo sapiens, UniProt Q04771, R206H).
T1 sequence (Q04771 21-509 R206H): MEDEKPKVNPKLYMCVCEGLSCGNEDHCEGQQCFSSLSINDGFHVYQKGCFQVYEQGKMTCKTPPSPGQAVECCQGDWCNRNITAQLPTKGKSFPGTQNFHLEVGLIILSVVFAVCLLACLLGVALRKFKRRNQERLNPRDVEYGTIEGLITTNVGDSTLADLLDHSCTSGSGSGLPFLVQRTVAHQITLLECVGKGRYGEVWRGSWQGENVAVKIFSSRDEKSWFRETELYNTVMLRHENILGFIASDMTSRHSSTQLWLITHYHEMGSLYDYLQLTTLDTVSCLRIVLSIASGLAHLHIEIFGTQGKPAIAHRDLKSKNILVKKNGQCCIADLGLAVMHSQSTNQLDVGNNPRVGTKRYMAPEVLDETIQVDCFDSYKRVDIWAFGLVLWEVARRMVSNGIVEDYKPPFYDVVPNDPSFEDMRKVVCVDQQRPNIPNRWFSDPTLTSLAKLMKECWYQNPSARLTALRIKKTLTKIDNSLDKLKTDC
Type of series: cell-based. The note with it: read-out: ALK2 (R206H) IC50; NanoBRET, HEK293 cells. For orientation: BRET reads energy transfer from a luciferase to a nearby fluorophore.

Series [2] has as its system FOP fibroblasts (GM00513). In words: pSMAD Western blot in primary FOP fibroblasts. Type of series: cell-based, human. The note with it: FOP cells; for BMP2-induced pSMAD1/5 activation: 5 ng/mL BMP2, inhibitor 1, 5 or 25 µM (LDN 1 µM); for activin A-induced phosphorylation of SMAD1/5: 200 ng/mL activin A, inhibitor 1, 5 or 25 µM (LDN 1 µM). The method, boiled down: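 Primary fibroblasts from a patient with FOP (GM00513) were pretreated for 30 min with test compound (1, 5 or 25 µM) or a reference inhibitor (1 µM). Cells then received vehicle (DMSO), 200 ng/mL activin A or 5 ng/mL BMP2 for 45 min, with inhibitor present. Lysates were Western blotted for pSMAD1/5, total SMAD1, total SMAD5 and GAPDH (loading control). For activin A, pSMAD2/3 was also blotted.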

A further series in a line: Dynamic solubility assay. Format: physicochemical.
A short description of series [3]: Metabolic stability in human liver microsomes. Type of series: in vitro ADME.
A further series deals with WT ALK1 (Homo sapiens, UniProt P37023). In words: NanoBRET TE intracellular kinase assay. Format: cell-based. The note with it: read-out: ALK1 IC50, HEK293 cells.
A further series addresses T2, WT ALK2 (Homo sapiens, UniProt Q04771).
T2 sequence (Q04771 21-509): T1 sequence (Q04771 21-509 R206H) with H186R
Format: cell-based. The note with it: read-out: ALK2 IC50; NanoBRET, HEK293 cells.

The next series has as its system WT fibroblasts (GM01652). In words: pSMAD1/5 Western blot in primary WT fibroblasts. Type of series: cell-based, human. The note with it: 5 ng/mL BMP2, inhibitor 1, 5 or 25 µM (LDN 1 µM). In general terms: A western blot detects proteins with antibodies after separation by electrophoresis.
Another series relates to 293 T-BRE-Luc cells. In words: BMP-induced luciferase activity in 293 T-BRE-Luc reporter cells. Format: cell-based. Summed up:
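293T cells stably carrying a BMP-responsive element–luciferase reporter, about 20,000 per well, attached overnight. Pretreated 30 min with DMSO vehicle or test compound (0.04, 0.2, 1, 5, 25 μM) in phenol-red-free DMEM with 2 mM glutamine and 2% heat-inactivated FBS. Then stimulated 6 h with BMP2 (5 ng/mL), BMP6 (500 ng/mL) or BMP7 (500 ng/mL). BrightGLO luminescence normalized to ligand-only samples; dose-response curves fitted.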

By pIC50 is commonly meant the negative decadic logarithm of the IC50, by convention in mol/L. One may read the Solubility as the concentration that dissolves in the medium under given conditions. A lower Solubility goes with little dissolved substance.

WT ALK1, sequence (P37023 22-503): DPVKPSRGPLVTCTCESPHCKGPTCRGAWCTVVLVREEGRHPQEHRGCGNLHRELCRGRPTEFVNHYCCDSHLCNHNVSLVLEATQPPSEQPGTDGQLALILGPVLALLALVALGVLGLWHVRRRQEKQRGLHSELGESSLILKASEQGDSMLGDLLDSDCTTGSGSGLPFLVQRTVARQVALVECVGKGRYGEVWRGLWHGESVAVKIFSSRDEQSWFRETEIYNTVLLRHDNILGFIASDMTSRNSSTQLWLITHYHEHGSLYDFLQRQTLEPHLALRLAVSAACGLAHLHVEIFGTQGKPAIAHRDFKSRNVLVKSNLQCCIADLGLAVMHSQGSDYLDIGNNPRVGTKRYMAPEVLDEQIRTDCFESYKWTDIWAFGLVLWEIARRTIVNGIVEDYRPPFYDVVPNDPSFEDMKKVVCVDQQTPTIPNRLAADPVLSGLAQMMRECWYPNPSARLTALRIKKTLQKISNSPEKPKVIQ

On to `CNC(=O)[C@H]1C[C@H](n2c(-c3cc(F)cc(OC)c3)nc3ccc(C(=O)NCCCN4CCN(c5ccccc5)CC4)cc32)C1` [CDD-2340], for which the “MLM t1/2” value in [1] (U, extremely unstable) was 7.1 min. In addition, the pIC50 is 5.03 at mutant ALK2 (R206H), less than 4.52 at WT ALK1 and 5.28 on WT ALK2. Moreover, the “BMP2-induced pSMAD1/5 activation” value in series [2] was “only the highest concentration (25 µM) was sufficient to significantly reduce pSMAD1/5 activation”; in the series on WT fibroblasts (GM01652), “potently reduced BMP2-induced pSMAD1/5 activation in the WT fibroblasts at 5 and 25 µM”. In series [2], the “activin A-induced phosphorylation of SMAD1/5” value is “significantly inhibit the activin A-induced phosphorylation of SMAD1/5 starting at the 1 µM concentration”. Besides, the Solubility in the series “Dynamic solubility assay” turned out to be 121.8 µM (≈ 72.9 µg/mL). In addition, the “HLM t1/2” value in series [3] (U, extremely unstable) was 24.4 min.
In the case of `CNC(=O)[C@H]1C[C@H](n2c(-c3cc(OC)c(OC)c(OC)c3)nc3ccc(C(=O)NCCCN(C)C)cc32)C1` [CDD-2281], the “MLM t1/2” value in [1] is 804 min; in series [1] (U, extremely unstable), 807 min. Also, the negative logarithm of the IC50 (pIC50) on mutant ALK2 (R206H), on WT ALK1 and at WT ALK2 was less than 4.52 each time. The Solubility in the series “Dynamic solubility assay” is listed as 199.6 µM (≈ 105 µg/mL). The “HLM t1/2” value is 768 min in series [3] and 769 min in series [3] (U, extremely unstable).
For `CNC(=O)[C@H]1C[C@H](n2c(-c3ccc(OC)c(OC)c3)nc3ccc(C(=O)NCCCN4CCN(c5cccc(C)c5C)CC4)cc32)C1` [CDD-2421], the “MLM t1/2” value in series [1] (U, extremely unstable) was found to be 3.7 min. Further, the negative-log IC50 (pIC50) was 5.62 on mutant ALK2 (R206H), less than 4.52 at WT ALK1 and 5.91 at WT ALK2. In the series “Dynamic solubility assay”, this compound had a Solubility of 44.8 µM (≈ 28.6 µg/mL). For the same compound, the “HLM t1/2” value in [3] (U, extremely unstable) turned out to be 6.0 min.
As to `COc1cc(-c2nc3ccc(C(=O)NCCCN4CCN(c5ccccc5)CC4)cc3n2C2CCC2)cc(OC)c1OC` [CDD-2315], in series [1] (U, extremely unstable), the “MLM t1/2” value came out at 6.3 min. The negative logarithm of the IC50 (pIC50) was 5.91 at mutant ALK2 (R206H); less than 4.52 on WT ALK1; 6.24 on WT ALK2; 5.83 in the series on 293 T-BRE-Luc cells (read-out: IC50 of BMP2-induced luciferase activity, 5 ng/mL BMP2, 6 h); 5.84 with 293 T-BRE-Luc cells (read-out: IC50 of BMP6-induced luciferase activity, 500 ng/mL BMP6, 6 h); 6.01 with 293 T-BRE-Luc cells (read-out: IC50 of BMP7-induced luciferase activity, 500 ng/mL BMP7, 6 h). Moreover, in [2], the “activin A-induced phosphorylation of SMAD1/5” value is listed as “significantly inhibit the activin A-induced phosphorylation of SMAD1/5 starting at the 1 µM concentration”. This compound also yielded a Solubility in the series “Dynamic solubility assay” of 63.5 µM (≈ 37.1 µg/mL). Further, the “HLM t1/2” value in series [3] (U, extremely unstable) amounted to 7.8 min. For the same compound, the “BMP2-induced pSMAD1/5 activation” value with WT fibroblasts (GM01652) is “significantly reduced pSMAD1/5 at all the concentrations tested”.
With `COc1cc(-c2nc3ccc(C(=O)NCC4(O)CCN(Cc5ccccc5)CC4)cc3n2C2CCC2)cc(OC)c1OC` [CDD-2795], the “MLM t1/2” value in series [1] (U, extremely unstable) stood at 2.9 min. Moreover, the negative logarithm of the IC50 (pIC50) at mutant ALK2 (R206H) was 6.34; at WT ALK1 it was 5.07; at WT ALK2 it was 6.41. For the same compound, the Solubility in the series “Dynamic solubility assay” is 141.5 µM (≈ 82.7 µg/mL). For the same compound, the “HLM t1/2” value in series [3] (U, extremely unstable) is 17.0 min.
Take `c1ccc2c(-c3cnn4cc(-c5ccc(N6CCNCC6)cc5)cnc34)ccnc2c1` [LDN-193189, reference compound]: in series [2], the “BMP2-induced pSMAD1/5 activation” value is given as “effectively suppressed pSMAD1/5 activation” and the “activin A-induced phosphorylation of SMAD1/5” value is reported as “effectively suppressed pSMAD1/5 activation”. In addition, the “BMP2-induced pSMAD1/5 activation” value in the series on WT fibroblasts (GM01652) was “effectively suppressed pSMAD1/5 activation”.
